# From ChEMBL document CHEMBL5058577, “EUbOPEN Chemogenomics Library 2 (Multiplex)” (2022)
# System: HEK-293T
# Assay: Multiplex assay against HEK293T
# Type: toxicity, cell-based
# Settings: human
# Outline: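 Live cells carried four stains from seeding: Hoechst33342, BioTracker Green Microtubule Cytoskeleton Dye, MitoTracker Red and Annexin V Alexa Fluor 680. They were imaged on a CQ1 microscope at 37°C and 5% CO2 after compound addition. Using CellPathfinder machine-learning gating, cells were split into Hoechst high-intensity objects or normal cells, normal cells into healthy, pyknosed or fragmented nuclei, and pyknosed cells into mitotic or apoptotic; tubulin, mitochondrial-mass and membrane-permeability phenotypes are per cents of healthy-nucleus cells.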
# [1] = 12 h, 1 µM, compound concentration 1 uM, replicate 1
# [2] = 12 h, 1 µM, compound concentration 1 uM, replicate 2
# [3] = 12 h, 10 µM, compound concentration 10 uM, replicate 1
# [4] = 12 h, 10 µM, compound concentration 10 uM, replicate 2
# [5] = 24 h, 1 µM, compound concentration 1 uM, replicate 1
# [6] = 24 h, 1 µM, compound concentration 1 uM, replicate 2
# [7] = 24 h, 10 µM, compound concentration 10 uM, replicate 1
# [8] = 24 h, 10 µM, compound concentration 10 uM, replicate 2
# [9] = 48 h, 1 µM, compound concentration 1 uM, replicate 1
# [10] = 48 h, 1 µM, compound concentration 1 uM, replicate 2
# [11] = 48 h, 10 µM, compound concentration 10 uM, replicate 1
# [12] = 48 h, 10 µM, compound concentration 10 uM, replicate 2
smiles,measurement,setting,value
CN1CCN(c2cc(-c3ccccc3)nc(N)n2)CC1,Population Apoptotic (%),[1],40%
same,Population Fragmented Nuclei (%),[1],8%
same,Population Healthy Nuclei (%),[1],79%
same,Population Hoechst High Intensity Objects (%),[1],6%
same,Population Membrane Permeable-Phenotype (%),[1],0%
same,Population Mitochondria Different-Phenotype (%),[1],35%
same,Population Mitotic Cells (%),[1],60%
same,Population Normal (%),[1],93%
same,Population Pyknosed Nuclei (%),[1],11%
same,Population Tubulin-Different-Phenotype (%),[1],21%
same,Total Cell Count,[1],383
same,Population Apoptotic (%),[2],34%
same,Population Fragmented Nuclei (%),[2],5%
same,Population Healthy Nuclei (%),[2],84%
same,Population Mitochondria Different-Phenotype (%),[2],48%
same,Population Mitotic Cells (%),[2],65%
same,Population Pyknosed Nuclei (%),[2],10%
same,Population Tubulin-Different-Phenotype (%),[2],16%
same,Total Cell Count,[2],354
same,Population Apoptotic (%),[3],23%
same,Population Fragmented Nuclei (%),[3],7%
same,Population Healthy Nuclei (%),[3],82%
same,Population Hoechst High Intensity Objects (%),[3],7%
same,Population Membrane Permeable-Phenotype (%),[3],0%
same,Population Mitochondria Different-Phenotype (%),[3],46%
same,Population Mitotic Cells (%),[3],76%
same,Population Normal (%),[3],92%
same,Population Pyknosed Nuclei (%),[3],9%
same,Population Tubulin-Different-Phenotype (%),[3],30%
same,Total Cell Count,[3],416
same,Population Apoptotic (%),[4],36%
same,Population Fragmented Nuclei (%),[4],6%
same,Population Healthy Nuclei (%),[4],81%
same,Population Hoechst High Intensity Objects (%),[4],10%
same,Population Mitochondria Different-Phenotype (%),[4],63%
same,Population Mitotic Cells (%),[4],63%
same,Population Normal (%),[4],89%
same,Population Pyknosed Nuclei (%),[4],12%
same,Population Tubulin-Different-Phenotype (%),[4],20%
same,Total Cell Count,[4],296
same,Population Apoptotic (%),[5],20%
same,Population Fragmented Nuclei (%),[5],9%
same,Population Healthy Nuclei (%),[5],79%
same,Population Hoechst High Intensity Objects (%),[5],4%
same,Population Membrane Permeable-Phenotype (%),[5],1%
same,Population Mitochondria Different-Phenotype (%),[5],16%
same,Population Mitotic Cells (%),[5],79%
same,Population Normal (%),[5],95%
same,Population Pyknosed Nuclei (%),[5],11%
same,Population Tubulin-Different-Phenotype (%),[5],12%
same,Total Cell Count,[5],488
same,Population Apoptotic (%),[6],36%
same,Population Healthy Nuclei (%),[6],82%
same,Population Mitochondria Different-Phenotype (%),[6],24%
same,Population Mitotic Cells (%),[6],63%
same,Population Pyknosed Nuclei (%),[6],8%
same,Population Tubulin-Different-Phenotype (%),[6],8%
same,Total Cell Count,[6],480
same,Population Apoptotic (%),[7],44%
same,Population Fragmented Nuclei (%),[7],13%
same,Population Healthy Nuclei (%),[7],75%
same,Population Hoechst High Intensity Objects (%),[7],6%
same,Population Membrane Permeable-Phenotype (%),[7],0%
same,Population Mitochondria Different-Phenotype (%),[7],32%
same,Population Mitotic Cells (%),[7],55%
same,Population Normal (%),[7],93%
same,Population Pyknosed Nuclei (%),[7],11%
same,Population Tubulin-Different-Phenotype (%),[7],19%
same,Total Cell Count,[7],577
same,Population Apoptotic (%),[8],34%
same,Population Fragmented Nuclei (%),[8],9%
same,Population Healthy Nuclei (%),[8],79%
same,Population Hoechst High Intensity Objects (%),[8],9%
same,Population Mitochondria Different-Phenotype (%),[8],50%
same,Population Mitotic Cells (%),[8],65%
same,Population Normal (%),[8],90%
same,Population Tubulin-Different-Phenotype (%),[8],17%
same,Total Cell Count,[8],378
same,Population Apoptotic (%),[9],23%
same,Population Fragmented Nuclei (%),[9],13%
same,Population Healthy Nuclei (%),[9],78%
same,Population Hoechst High Intensity Objects (%),[9],1%
same,Population Membrane Permeable-Phenotype (%),[9],1%
same,Population Mitochondria Different-Phenotype (%),[9],12%
same,Population Mitotic Cells (%),[9],76%
same,Population Normal (%),[9],98%
same,Population Pyknosed Nuclei (%),[9],7%
same,Population Tubulin-Different-Phenotype (%),[9],12%
same,Total Cell Count,[9],745
same,Population Apoptotic (%),[10],14%
same,Population Healthy Nuclei (%),[10],80%
same,Population Hoechst High Intensity Objects (%),[10],2%
same,Population Membrane Permeable-Phenotype (%),[10],0%
same,Population Mitochondria Different-Phenotype (%),[10],14%
same,Population Mitotic Cells (%),[10],85%
same,Population Normal (%),[10],97%
same,Population Pyknosed Nuclei (%),[10],6%
same,Population Tubulin-Different-Phenotype (%),[10],9%
same,Total Cell Count,[10],804
same,Population Apoptotic (%),[11],16%
same,Population Fragmented Nuclei (%),[11],17%
same,Population Healthy Nuclei (%),[11],75%
same,Population Hoechst High Intensity Objects (%),[11],3%
same,Population Membrane Permeable-Phenotype (%),[11],0%
same,Population Mitochondria Different-Phenotype (%),[11],25%
same,Population Mitotic Cells (%),[11],83%
same,Population Normal (%),[11],96%
same,Population Pyknosed Nuclei (%),[11],6%
same,Population Tubulin-Different-Phenotype (%),[11],14%
same,Total Cell Count,[11],861
same,Population Apoptotic (%),[12],27%
same,Population Fragmented Nuclei (%),[12],13%
same,Population Healthy Nuclei (%),[12],81%
same,Population Membrane Permeable-Phenotype (%),[12],1%
same,Population Mitochondria Different-Phenotype (%),[12],24%
same,Population Mitotic Cells (%),[12],72%
same,Population Pyknosed Nuclei (%),[12],4%
same,Population Tubulin-Different-Phenotype (%),[12],11%
same,Total Cell Count,[12],645
